Columns and labels:
Assay type in all cases: ADME, organism-based
Conditions in all cases: in vivo
Cerebrum [1] = test: Drug level in Long Evans rat cerebrum assessed as radioactivity per gram of tissue at 5 mg/kg, iv administered as single bolus dose measured 72 hrs postdose by autoradiography; parameters: dose 5 mg/kg, route intravenous
Summary of the method: (§1)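 Male pigmented Long Evans (HsdBlu:LE) rats, 7.5 weeks old, 202 to 217 g, single iv [¹⁴C]anidulafungin; one rat per sampling time. Euthanized by isoflurane and cardiac-puncture exsanguination. Sagittal whole-body sections quantified by phosphorimaging autoradiography, single samples corrected for section thickness across multiple sections per tissue. Concentrations (μg eq/g drug-derived radioactivity) interpolated from least-squares standard curves per scan.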

Spleen = test: Drug level in Long Evans rat spleen assessed as radioactivity per gram of tissue at 5 mg/kg, iv administered as single bolus dose measured 0.5 hrs postdose by autoradiography; parameters: dose 5 mg/kg, route intravenous
Summary of the method: (§2)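 Male pigmented Long Evans (HsdBlu:LE) rats, 7.5 weeks old and 202 to 217 g, got a single iv dose of [14C]anidulafungin at 5 mg/kg. One rat per time point (0.5, 6, 12, 24, 72, 168 h) was euthanised by isoflurane and cardiac-puncture exsanguination. Sagittal whole-body sections were quantified by phosphorimaging. Samples were thickness-corrected, and concentrations (μg eq/g) were interpolated from least-squares standard curves.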

Cerebrospinal fluid [2] = test: Drug level in Long Evans rat cerebrospinal fluid assessed as radioactivity per gram of tissue at 5 mg/kg, iv administered as single bolus dose measured 72 hrs postdose by autoradiography; parameters: dose 5 mg/kg, route intravenous; summary of the method: as §1
Zone of skin [3] = test: Drug level in Long Evans rat skin assessed as radioactivity per gram of tissue at 5 mg/kg, iv administered as single bolus dose measured 24 hrs postdose by autoradiography; parameters: dose 5 mg/kg, route intravenous; summary of the method: as §2
Zone of skin [4] = test: Drug level in Long Evans rat skin assessed as radioactivity per gram of tissue at 5 mg/kg, iv administered as single bolus dose measured 12 hrs postdose by autoradiography; parameters: dose 5 mg/kg, route intravenous; summary of the method: as §2
Blood [5] = test: Tmax in F344 rat blood assessed as total compound-derived radioactivity at 5 mg/kg, iv administered as single bolus dose […]; parameters: dose 5 mg/kg, route intravenous
Summary of the method: (§3)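 Male F344 rats, 10 to 11 weeks old and 223.6 to 243.8 g, got one iv dose of [14C]anidulafungin at 5 mg/kg over about 5 min. Blood, CSF, kidney, liver, lung, quadriceps, spleen and skin were sampled predose and at 0.083 to 72 h, 3 rats per time. Total radioactivity (parent plus metabolites) was measured by liquid scintillation counting. Parameters were noncompartmental, from a composite mean profile.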

Muscle tissue [6] = test: AUC (0 to infinity) in F344 rat muscle assessed as total compound-derived radioactivity per gram of tissue at 5 mg/kg, iv administered as single bolus dose […]; parameters: time infinity, dose 5 mg/kg, route intravenous
Summary of the method: (§4)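 Same F344 study: single 5 mg/kg IV [¹⁴C]anidulafungin given over about 5 min. Total drug-derived radioactivity (parent plus metabolites) counted by liquid scintillation, in […]. Noncompartmental analysis of the composite mean profile.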

Lung [7] = test: Cmax in F344 rat lung assessed as total compound-derived radioactivity per gram of tissue at 5 mg/kg, iv administered as single bolus dose after 5 mins by HPLC method; parameters: dose 5 mg/kg, route intravenous; summary of the method: as §4
[8] = Drug level in Long Evans rat eye assessed as radioactivity per gram of tissue at 5 mg/kg, iv administered as single bolus dose measured 0.5 hrs postdose by autoradiography; parameters: dose 5 mg/kg, route intravenous; summary of the method: as §1
Muscle tissue [9] = test: AUC (0 to 24 hrs) in F344 rat muscle assessed as total compound-derived radioactivity per gram of tissue at 5 mg/kg, iv administered as single bolus dose […]; parameters: time < 24 hr, dose 5 mg/kg, route intravenous; summary of the method: as §4
Cerebrospinal fluid [10] = test: Tmax in F344 rat cerebrospinal fluid assessed as total compound-derived radioactivity at 5 mg/kg, iv administered as single bolus dose […]; parameters: dose 5 mg/kg, route intravenous; summary of the method: as §3
Liver [11] = test: Cmax in F344 rat liver assessed as total compound-derived radioactivity per gram of tissue at 5 mg/kg, iv administered as single bolus dose […]; parameters: dose 5 mg/kg, route intravenous; summary of the method: as §4
Liver [12] = test: Drug level in Long Evans rat liver assessed as high disposition of radioactivity per gram of tissue at 5 mg/kg, iv administered as single bolus dose measured 0.5 hrs postdose by autoradiography; parameters: dose 5 mg/kg, route intravenous; summary of the method: as §1
Lung [13] = test: AUC (0 to infinity) in F344 rat lung at 5 mg/kg, iv administered as single bolus dose; parameters: time infinity, dose 5 mg/kg, route intravenous
Summary of the method: (§5)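 Male F344 rats, 10–11 weeks, 223.6–243.8 g, given one IV dose of [¹⁴C]anidulafungin, 5 mg/kg, over about 5 min. Tissues and blood sampled at 0.083–72 h (n = 3 rats per time). Parent drug measured by HPLC; LLOQ/ULOQ were 20/5,120 ng/ml for plasma and 220/56,320 ng/g for tissue. Noncompartmental parameters taken from the composite mean profile.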

Blood [14] = test: AUC (0 to 24 hrs) in F344 rat blood assessed as total compound-derived radioactivity per gram of tissue at 5 mg/kg, iv administered as single bolus dose […]; parameters: time < 24 hr, dose 5 mg/kg, route intravenous; summary of the method: as §4
Liver [15] = test: Drug level in Long Evans rat liver assessed as low disposition of radioactivity per gram of tissue at 5 mg/kg, iv administered as single bolus dose measured 6 hrs postdose by autoradiography; parameters: dose 5 mg/kg, route intravenous; summary of the method: as §1
Liver [16] = test: Drug level in Long Evans rat liver assessed as high disposition of radioactivity per gram of tissue at 5 mg/kg, iv administered as single bolus dose measured 6 hrs postdose by autoradiography; parameters: dose 5 mg/kg, route intravenous; summary of the method: as §1
Cerebrum [17] = test: Drug level in Long Evans rat cerebrum assessed as radioactivity per gram of tissue at 5 mg/kg, iv administered as single bolus dose measured 168 hrs postdose by autoradiography; parameters: dose 5 mg/kg, route intravenous; summary of the method: as §1
Muscle tissue [18] = test: Half life in F344 rat muscle assessed as total compound-derived radioactivity at 5 mg/kg, iv administered as single bolus dose […]; parameters: dose 5 mg/kg, route intravenous; summary of the method: as §3
Cerebrospinal fluid [19] = test: Drug level in Long Evans rat cerebrospinal fluid assessed as radioactivity per gram of tissue at 5 mg/kg, iv administered as single bolus dose measured 12 hrs postdose by autoradiography; parameters: dose 5 mg/kg, route intravenous; summary of the method: as §1
Liver [20] = test: Drug level in Long Evans rat liver assessed as low disposition of radioactivity per gram of tissue at 5 mg/kg, iv administered as single bolus dose measured 72 hrs postdose by autoradiography; parameters: dose 5 mg/kg, route intravenous; summary of the method: as §1
Zone of skin [21] = test: Tmax in F344 rat skin assessed as total compound-derived radioactivity at 5 mg/kg, iv administered as single bolus dose […]; parameters: dose 5 mg/kg, route intravenous; summary of the method: as §3
Zone of skin [22] = test: Drug level in Long Evans rat skin assessed as radioactivity per gram of tissue at 5 mg/kg, iv administered as single bolus dose measured 6 hrs postdose by autoradiography; parameters: dose 5 mg/kg, route intravenous; summary of the method: as §2
Plasma [23] = test: Half life in F344 rat plasma assessed as total compound-derived radioactivity at 5 mg/kg, iv administered as single bolus dose […]; parameters: dose 5 mg/kg, route intravenous; summary of the method: as §3
Zone of skin [24] = test: AUC (0 to infinity) in F344 rat skin at 5 mg/kg, iv administered as single bolus dose; parameters: time infinity, dose 5 mg/kg, route intravenous; summary of the method: as §5
Plasma [25] = test: Tmax in F344 rat plasma assessed as total compound-derived radioactivity at 5 mg/kg, iv administered as single bolus dose […]; parameters: dose 5 mg/kg, route intravenous; summary of the method: as §3
Muscle tissue [26] = test: Cmax in F344 rat muscle assessed as total compound-derived radioactivity per gram of tissue at 5 mg/kg, iv administered as single bolus dose […]; parameters: dose 5 mg/kg, route intravenous; summary of the method: as §4
Liver [27] = test: Drug level in Long Evans rat liver assessed as high disposition of radioactivity per gram of tissue at 5 mg/kg, iv administered as single bolus dose measured 72 hrs postdose by autoradiography; parameters: dose 5 mg/kg, route intravenous; summary of the method: as §1
Cerebrospinal fluid [28] = test: Cmax in F344 rat cerebrospinal fluid assessed as total compound-derived radioactivity per gram of tissue at 5 mg/kg, iv administered as single bolus dose […]; parameters: dose 5 mg/kg, route intravenous; summary of the method: as §4

Work on `CCCCCOc1ccc(-c2ccc(-c3ccc([14C](=O)N[C@H]4C[C@@H](O)[C@@H](O)NC(=O)[C@@H]5[C@@H](O)[C@@H](C)CN5C(=O)[C@H]([C@@H](C)O)NC(=O)[C@H]([C@H](O)[C@@H](O)c5ccc(O)cc5)NC(=O)[C@@H]5C[C@@H](O)CN5C(=O)[C@H]([C@@H](C)O)NC4=O)cc3)cc2)cc1` [14C-ANIDULAFUNGIN] yielded a Drug uptake (Cerebrum [1]) of 0.47 ugequiv, a Drug uptake (Spleen) of 20.67 ugequiv and a Drug uptake (Cerebrospinal fluid [2]) of 3.37 ugequiv. The Drug uptake (Zone of skin [3]) was 3.5 ugequiv, the Drug uptake (Zone of skin [4]) was 5.34 ugequiv and the Tmax (Blood [5]) was 4.98 min. It also gave an AUC (Muscle tissue [6]) of 139.22 ugequiv.hr/g, a Cmax (Lung [7]) of 39.29 ugequiv/g and a Drug uptake [8] of 1.17 ugequiv. The AUC (Muscle tissue [9]) was 102.96 ugequiv.hr/g, the Tmax (Cerebrospinal fluid [10]) was 4.98 min and the Cmax (Liver [11]) was 24.28 ugequiv/g. It also gave a Drug uptake (Liver [12]) of 11.79 ugequiv, an AUC (Lung [13]) of 638.21 µg·h/g and an AUC (Blood [14]) of 203.14 ugequiv.hr/g. It also gave a Drug uptake (Liver [15]) of 17.68 ugequiv, a Drug uptake (Liver [16]) of 29.1 ugequiv and a Drug uptake (Cerebrum [17]) of 0.6 ugequiv. It also gave a t1/2 (Muscle tissue [18]) of 37.5 h, a Drug uptake (Cerebrospinal fluid [19]) of 3.82 ugequiv and a Drug uptake (Liver [20]) of 7.22 ugequiv. For the same molecule, the Tmax (Zone of skin [21]) was 60 min, the Drug uptake (Zone of skin [22]) was 5.39 ugequiv and the t1/2 (Plasma [23]) was 37.4 h. For the same molecule, the AUC (Zone of skin [24]) was 124.11 µg·h/g, the Tmax (Plasma [25]) was 4.98 min and the Cmax (Muscle tissue [26]) was 4.16 ugequiv/g. The Drug uptake (Liver [27]) was 16.9 ugequiv and the Cmax (Cerebrospinal fluid [28]) was 0.07 ugequiv/g.

— ChEMBL document CHEMBL1275442, “Pharmacokinetics and tissue distribution of anidulafungin in rats” (Antimicrob Agents Chemother, 2008)
